Measured values from different studies.
Each line is one published result; the experiments were not run side by side.
Target: Serine/threonine-protein kinase MARK1 (MARK1, Homo sapiens, UniProt Q9P0L2)

F[C@@H]1CCN(c2nccc(-c3cnn4ncccc34)n2)C1
remaining binding (binding; 1 µM): 100%

O=C(c1ccc(Nc2nccc(-c3cc4ccccc4s3)n2)cc1)N1CCC(N2CCCC2)CC1
remaining binding (binding, competition with immobilised ligand; 1 µM): 62%

C=CC(=O)N1CCC(C(=O)NCC(=O)N2CCN(c3nc(-c4cnc(N)nc4C(F)F)nc(N4CCOCC4)n3)CC2)CC1
remaining binding (binding, competition with immobilised ligand; 1 µM): 100%

CNC(=O)Nc1ccc2c(c1)CC[C@@]21OC(=O)N(CC(=O)N(Cc2ccc(F)cc2)[C@@H](C)C(F)(F)F)C1=O
remaining binding (cell-free assay, competition with immobilised ligand; 1 µM): 89%

O=C(NCCCN1CCOCC1)c1ccc(Nc2ncc(Cl)c(-c3ccc(Cl)s3)n2)cc1
remaining binding (binding, competition with immobilised ligand; 1 µM): 25%

C[C@@H]1CCN(c2nccc(-c3cnn4ncccc34)n2)C1
remaining binding (binding; 1 µM): 100%

Cc1cc(NC(=O)c2cccc(S(F)(F)(F)(F)F)c2)cc(-n2ccn3nc(-c4cccnc4)cc23)c1
remaining binding (cell-free assay, competition with immobilised ligand; 1 µM): 100%

CNC(=O)[C@@H]1CC[C@@H](n2c(-c3ccc4cnccc4c3)nc3ccc(C(=O)NCc4cccc(C(N)=O)c4)cc32)C1
remaining binding (binding, competition with immobilised ligand; 1 µM): 94%

N[C@@H]1CCN(c2nccc(-c3cnn4ncccc34)n2)C1
remaining binding (binding; 1 µM): 100%

O=c1nc(-c2ccccn2)sc2ccccc12
remaining binding (binding, competition with immobilised ligand; 1 µM): 100%

CN(CCCC(F)(F)F)c1nccc(-c2cnn3ncccc23)n1
remaining binding (binding; 1 µM): 100%

Cn1nc(C(=O)NCc2ccc(C(=O)O)cc2)cc1-c1ccc2[nH]ccc2c1
remaining binding (cell-free assay, competition with immobilised ligand; 0.1 µM): 100%

FC(F)(F)Oc1cccc(-c2cnc3ccc(-c4ccncc4)nn23)c1
remaining binding (cell-free assay, competition with immobilised ligand; 5 µM): 79%

O=C(NCC1CCOCC1)c1n[nH]cc1NC(=O)c1c(F)cccc1F
remaining binding (binding, competition with immobilised ligand; 1 µM): 100%

COc1ccnn2ncc(-c3ccnc(N(C)C)n3)c12
remaining binding (binding; 1 µM): 97%

Cc1nc(Cc2cccc(C(F)(F)F)c2)sc1-c1ccc(C(N)=O)nc1
remaining binding (cell-free assay, competition with immobilised ligand; 1 µM): 90%

O=C(c1ccc(Nc2ncc(Cl)c(-c3cc4ccccc4s3)n2)cc1)N1CCC(N2CCCC2)CC1
remaining binding (binding, competition with immobilised ligand; 1 µM): 27%

COCCOc1nc(-c2ccc(Cl)nc2)nc2c1CN(C(=O)c1ncn3ccccc13)CC2
remaining binding (cell-free assay, competition with immobilised ligand; 0.1 µM): 100%

CC1CCCN1c1nccc(-c2cnn3ncccc23)n1 (stereo not shown)
remaining binding (binding; 1 µM): 100%

Nc1ncc2c(n1)-c1c([nH]c3ccc(C#CC4CC4)cc13)CCCC2
remaining binding (binding, competition with immobilised ligand; 1 µM): 98%

CN(c1nccc(-c2cnn3ncccc23)n1)C1CC1
remaining binding (binding; 1 µM): 83%

CN(C)C(=O)Cn1cc(-c2nc([C@@](C)(c3ccc(-c4cnc(N)nc4)cc3)C3CC3)no2)cn1
remaining binding (cell-free assay, competition with immobilised ligand; 1 µM): 92%
